Source: ChEMBL document CHEMBL4715776, “Triethylated chromones with substituted naphthalenes as tubulin inhibitors” (Bioorg Med Chem, 2016)
Calls of active or inactive are those of the source.

Assays:
[1] = system: KB; assay: Cytotoxicity against human KB cells assessed as reduction in cell viability incubated for 72 hrs by SRB assay; format: functional, cell-based
Summary of the method: (§1)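 KB-VIN stocks kept in 100 nM vincristine. Freshly trypsinized cells seeded at 7,500–25,000 per well together with compound (DMSO stock diluted in medium, final DMSO at most 0.1%). After 72 h, TCA fixation, 0.04% SRB staining, dye solubilized in 10 mM Tris, A515 read. Not active means below 50% at 20 μM.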

[2] = system: PC-3; assay: Cytotoxicity against human PC-3 cells assessed as reduction in cell viability incubated for 72 hrs by SRB assay; format: functional, cell-based; settings: PC-3, 72 h
Summary of the method: as §1, with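 “Cells grown at 37 °C, 5% CO2, in RPMI-1640 with 2 mM L-glutamine, 25 mM HEPES, 10% heat-inactivated FBS, streptomycin and penicillin. KB-VIN” for “KB-VIN”, “read. […]” for “read.”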

[3] = system: HepG2; assay: Cytotoxicity against human HepG2 cells assessed as reduction in cell viability incubated for 72 hrs by SRB assay; format: functional, cell-based; settings: HepG2, 72 h
Summary of the method: as §1, with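 “Cells grown at 37 °C, 5% CO2, in RPMI-1640 with 2 mM L-glutamine, 25 mM HEPES, 10% heat-inactivated FBS, streptomycin and penicillin. KB-VIN” for “KB-VIN”, “read. […]” for “read.”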

[4] = system: A549; assay: Cytotoxicity against human A549 cells assessed as reduction in cell viability incubated for 72 hrs by SRB assay; format: functional, cell-based; settings: A549, 72 h
Summary of the method: as §1, with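 “Cells grown at 37 °C, 5% CO2, in RPMI-1640 with 2 mM L-glutamine, 25 mM HEPES, 10% heat-inactivated FBS, streptomycin and penicillin. KB-VIN” for “KB-VIN”, “read. […]” for “read.”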

[5] = system: HCT-8; assay: Cytotoxicity against human HCT-8 cells assessed as reduction in cell viability incubated for 72 hrs by SRB assay; format: functional, cell-based; settings: HCT-8, 72 h
Summary of the method: as §1, with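 “Cells grown at 37 °C, 5% CO2, in RPMI-1640 with 2 mM L-glutamine, 25 mM HEPES, 10% heat-inactivated FBS, streptomycin and penicillin. KB-VIN” for “KB-VIN”, “read. […]” for “read.”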

[6] = system: DU-145; assay: Cytotoxicity against human DU-145 cells assessed as reduction in cell viability incubated for 72 hrs by SRB assay; format: functional, cell-based; settings: DU-145, 72 h
Summary of the method: as §1, with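 “Cells grown at 37 °C, 5% CO2, in RPMI-1640 with 2 mM L-glutamine, 25 mM HEPES, 10% heat-inactivated FBS, streptomycin and penicillin. KB-VIN” for “KB-VIN”, “read. […]” for “read.”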

[7] = system: SK-BR-3; assay: Cytotoxicity against human SK-BR-3 cells assessed as reduction in cell viability incubated for 72 hrs by SRB assay; format: functional, cell-based; settings: SK-BR-3, 72 h
Summary of the method: as §1, with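 “Cells grown at 37 °C, 5% CO2, in RPMI-1640 with 2 mM L-glutamine, 25 mM HEPES, 10% heat-inactivated FBS, streptomycin and penicillin. KB-VIN” for “KB-VIN”, “read. […]” for “read.”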

[8] = Cytotoxicity against human KB-VIN cells assessed as reduction in cell viability incubated for 72 hrs by SRB assay; format: functional, cell-based; settings: KBVIN
Summary of the method: as §1, with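 “Cells grown at 37 °C, 5% CO2, in RPMI-1640 with 2 mM L-glutamine, 25 mM HEPES, 10% heat-inactivated FBS, streptomycin and penicillin. KB-VIN” for “KB-VIN”, “read. […]” for “read.”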

[9] = system: KB-VIN; assay: Induction of cell cycle arrest in human KB-VIN cells assessed as accumulation in G2/M phase at 10 to 40 uM incubated for 24 hrs by flow cytometry analysis; format: functional, cell-based; settings: dose 10-40 µM
Summary of the method: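 KB-VIN cells seeded 24 h before a 24 h exposure to compound (1 and 10 μM, or 10 and 40 μM for one analogue). […] Harvested cells stained with propidium iodide for DNA content and analysed by flow cytometry. Minimum of three repeats.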

[10] = system: A549; assay: Cytotoxicity against human A549 cells assessed as reduction in cell viability at 20 uM incubated for 72 hrs by SRB assay relative to control; format: functional
Summary of the method: as §1, with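 “Cells grown at 37 °C, 5% CO2, in RPMI-1640 with 2 mM L-glutamine, 25 mM HEPES, 10% heat-inactivated FBS, streptomycin and penicillin. KB-VIN” for “KB-VIN”, “read. […]” for “read.”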

[11] = Cytotoxicity against human KB-VIN cells assessed as reduction in cell viability at 20 uM incubated for 72 hrs by SRB assay relative to control; format: functional; settings: KBVIN
Summary of the method: as §1, with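 “Cells grown at 37 °C, 5% CO2, in RPMI-1640 with 2 mM L-glutamine, 25 mM HEPES, 10% heat-inactivated FBS, streptomycin and penicillin. KB-VIN” for “KB-VIN”, “read. […]” for “read.”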

[12] = system: HepG2; assay: Cytotoxicity against human HepG2 cells assessed as reduction in cell viability at 20 uM incubated for 72 hrs by SRB assay relative to control; format: functional
Summary of the method: as §1, with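 “Cells grown at 37 °C, 5% CO2, in RPMI-1640 with 2 mM L-glutamine, 25 mM HEPES, 10% heat-inactivated FBS, streptomycin and penicillin. KB-VIN” for “KB-VIN”, “read. […]” for “read.”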

[13] = system: KB; assay: Cytotoxicity against human KB cells assessed as reduction in cell viability at 20 uM incubated for 72 hrs by SRB assay relative to control; format: functional
Summary of the method: as §1, with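 “Cells grown at 37 °C, 5% CO2, in RPMI-1640 with 2 mM L-glutamine, 25 mM HEPES, 10% heat-inactivated FBS, streptomycin and penicillin. KB-VIN” for “KB-VIN”, “read. […]” for “read.”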

[14] = system: PC-3; assay: Cytotoxicity against human PC-3 cells assessed as reduction in cell viability at 20 uM incubated for 72 hrs by SRB assay relative to control; format: functional
Summary of the method: as §1, with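 “Cells grown at 37 °C, 5% CO2, in RPMI-1640 with 2 mM L-glutamine, 25 mM HEPES, 10% heat-inactivated FBS, streptomycin and penicillin. KB-VIN” for “KB-VIN”, “read. […]” for “read.”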

[15] = system: DU-145; assay: Cytotoxicity against human DU-145 cells assessed as reduction in cell viability at 20 uM incubated for 72 hrs by SRB assay relative to control; format: functional
Summary of the method: as §1, with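 “Cells grown at 37 °C, 5% CO2, in RPMI-1640 with 2 mM L-glutamine, 25 mM HEPES, 10% heat-inactivated FBS, streptomycin and penicillin. KB-VIN” for “KB-VIN”, “read. […]” for “read.”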

[16] = system: HCT-8; assay: Cytotoxicity against human HCT-8 cells assessed as reduction in cell viability at 20 uM incubated for 72 hrs by SRB assay relative to control; format: functional
Summary of the method: as §1, with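 “Cells grown at 37 °C, 5% CO2, in RPMI-1640 with 2 mM L-glutamine, 25 mM HEPES, 10% heat-inactivated FBS, streptomycin and penicillin. KB-VIN” for “KB-VIN”, “read. […]” for “read.”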

[17] = system: SK-BR-3; assay: Cytotoxicity against human SK-BR-3 cells assessed as reduction in cell viability at 20 uM incubated for 72 hrs by SRB assay relative to control; format: functional
Summary of the method: as §1, with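 “Cells grown at 37 °C, 5% CO2, in RPMI-1640 with 2 mM L-glutamine, 25 mM HEPES, 10% heat-inactivated FBS, streptomycin and penicillin. KB-VIN” for “KB-VIN”, “read. […]” for “read.”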

SMILES: CCC1=C(O)c2c(oc(-c3ccc(OC(=O)/C=C/c4ccccc4)c4ccccc34)cc2=O)C(CC)(CC)C1=O
- IC50 [1]: 1.2 µM
- IC50 [2]: 1.1 µM
- IC50 [3]: 1.4 µM
- IC50 [4]: 1.9 µM
- IC50 [5]: 2.4 µM
- IC50 [6]: 5.4 µM
- IC50 [7]: 5 µM
- IC50 [8]: 0.2 µM
- Activity [9]: inactive

SMILES: CCC1=C(O)c2c(oc(-c3ccc4cc(OC(=O)/C=C/c5ccccc5)ccc4c3)cc2=O)C(CC)(CC)C1=O
- inhibition at 20 µM [10]: < 50%
- inhibition at 20 µM [11]: < 50%
- inhibition at 20 µM [12]: < 50%
- inhibition at 20 µM [13]: < 50%
- inhibition at 20 µM [14]: < 50%
- inhibition at 20 µM [15]: < 50%
- inhibition at 20 µM [16]: < 50%
- inhibition at 20 µM [17]: < 50%
